According to ChEMBL document CHEMBL3739352, “Anticonvulsant activity, crystal structures, and preliminary safety evaluation of N-trans-cinnamoyl derivatives of selected (un)modified aminoalkanols” (Eur J Med Chem, 2016):
Calls of active or inactive are those of the source. The rule behind the calls is not given here.

What was measured:
[1] = Lipophilicity of the compound using 95% methanol in water at 1 mg/ml by RT-TLC analysis; type: physicochemical; conditions: buffer
How it was run: (§1)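 Reversed-phase TLC with a methanol–water mobile phase at the stated methanol content (v/v). Compounds were spotted from 1 mg/mL methanol solutions after 1 h chamber saturation and located under UV light. Rf was measured and RM = log(1/Rf − 1) calculated.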

[2] = Lipophilicity of the compound at 1 mg/ml by RT-TLC analysis relative to 0% methanol; type: physicochemical; conditions: methanol/water
How it was run: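 Reversed-phase TLC used methanol–water mobile phases of 95–65% methanol. Compounds were applied from 1 mg/mL methanol solutions after 1 h chamber saturation, with UV detection. RM = log(1/Rf − 1) was calculated at each methanol level and extrapolated linearly (RM = RM0 + bC) to 0% methanol to give RM0.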

Salmonella typhimurium [3] = assay: Mutagenicity in Salmonella typhimurium TA100 assessed as mutagenic index at 20 ug/plate by Ames test; type: toxicity, organism-based; conditions: salmonella enterica subsp. enterica serovar typhimurium
How it was run: (§2)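 Ames preincubation test. Strain culture was grown 12 h at 37 °C in nutrient broth, then mixed with compound in DMSO (final 4, 20, 100, 500, 1000 per plate) and buffer in top agar with trace histidine. This was plated on glucose minimal agar for 48 h at 37 °C. Mutagenic index = revertants with compound / DMSO control revertants, from three independent repeats.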

Salmonella typhimurium [4] = assay: Mutagenicity in Salmonella typhimurium TA1535 assessed as mutagenic index at 1000 ug/plate by Ames test; type: toxicity, organism-based; conditions: salmonella enterica subsp. enterica serovar typhimurium
Salmonella typhimurium [5] = assay: Mutagenicity in Salmonella typhimurium TA1535 assessed as number of revertants at 4 ug/plate by Ames test (reference value: 10 +/- 3); type: toxicity, organism-based; conditions: salmonella enterica subsp. enterica serovar typhimurium
Salmonella typhimurium [6] = assay: Mutagenicity in Salmonella typhimurium TA1535 assessed as number of revertants at 20 ug/plate by Ames test (reference value: 10 +/- 3); type: toxicity, organism-based; conditions: salmonella enterica subsp. enterica serovar typhimurium
Mus musculus [7] = assay: Anticonvulsant activity in albino Carworth Farms No.1 mouse assessed as protection against subcutaneous dosed pentetrazol-induced seizures at 100 mg/kg, ip after 4 hrs; type: functional, organism-based
How it was run: (§3)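 Mouse i.p. screen in Carworth Farms No.1 albino mice at 30, 100 or 300 mg/kg in 0.5% methylcellulose. Testing was at 0.5 and 4 h after injection, by maximal electroshock or by subcutaneous pentetrazol challenge. Scoring was number protected / number used.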

[8] = Lipophilicity of the compound using 75% methanol in water at 1 mg/ml by RT-TLC analysis; type: physicochemical; conditions: buffer; how it was run: as §1
Mus musculus [9] = assay: Anticonvulsant activity in albino Carworth Farms No.1 mouse assessed as protection against maximal electroshock-induced seizures at 30 mg/kg, ip after 0.5 hrs; type: functional, organism-based; how it was run: as §3
Salmonella typhimurium [10] = assay: Mutagenicity in Salmonella typhimurium TA100 assessed as number of revertants at 20 ug/plate by Ames test (reference value: 77 +/-4); type: toxicity, organism-based; conditions: salmonella enterica subsp. enterica serovar typhimurium
How it was run: (§4)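 Salmonella TA100 preincubation Ames assay: overnight-type 12 h broth culture at 37 °C, compound in DMSO at final 4–1000 per plate, top agar with trace histidine, glucose minimal agar, 48 h at 37 °C. Revertant colonies per plate were counted, with a DMSO negative control and a sodium azide positive control. Three independent repetitions were run.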

Salmonella typhimurium [11] = assay: Mutagenicity in Salmonella typhimurium TA100 assessed as number of revertants at 100 ug/plate by Ames test (reference value: 77 +/-4); type: toxicity, organism-based; conditions: salmonella enterica subsp. enterica serovar typhimurium; how it was run: as §4
[12] = Lipophilicity of the compound using 90% methanol in water at 1 mg/ml by RT-TLC analysis; type: physicochemical; conditions: buffer; how it was run: as §1
Salmonella typhimurium [13] = assay: Mutagenicity in Salmonella typhimurium TA1535 assessed as number of revertants at 500 ug/plate by Ames test (reference value: 10 +/- 3); type: toxicity, organism-based; conditions: salmonella enterica subsp. enterica serovar typhimurium
Salmonella typhimurium [14] = assay: Mutagenicity in Salmonella typhimurium TA98 assessed as number of revertants at 100 ug/plate by Ames test (reference value: 23 +/- 3); type: toxicity, organism-based; conditions: salmonella enterica subsp. enterica serovar typhimurium
Salmonella typhimurium [15] = assay: Mutagenicity in Salmonella typhimurium TA98 assessed as number of revertants at 4 ug/plate by Ames test (reference value: 23 +/- 3); type: toxicity, organism-based; conditions: salmonella enterica subsp. enterica serovar typhimurium
Salmonella typhimurium [16] = assay: Mutagenicity in Salmonella typhimurium TA1535 assessed as number of revertants at 100 ug/plate by Ames test (reference value: 10 +/- 3); type: toxicity, organism-based; conditions: salmonella enterica subsp. enterica serovar typhimurium
Salmonella typhimurium [17] = assay: Mutagenicity in Salmonella typhimurium TA1535 assessed as assessed as mutagenic index at 4 ug/plate by Ames test; type: toxicity, organism-based; conditions: salmonella enterica subsp. enterica serovar typhimurium; how it was run: as §2
Salmonella typhimurium [18] = assay: Mutagenicity in Salmonella typhimurium TA98 assessed as number of revertants at 1000 ug/plate by Ames test (reference value: 23 +/- 3); type: toxicity, organism-based; conditions: salmonella enterica subsp. enterica serovar typhimurium
Mus musculus [19] = assay: Neurotoxicity in albino Carworth Farms No.1 mouse at 30 mg/kg, ip after 4 hrs by rotarod test; type: toxicity, organism-based; conditions: in vivo
How it was run: (§5)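 Mice (albino Carworth Farms No.1) were dosed i.p. at 30, 100 or 300 mg/kg in 0.5% methylcellulose. They were tested 0.5 and 4 h later on a 1-inch knurled rod rotating at 6 rpm. Neurotoxicity was scored if a mouse could not stay on the rod for at least 1 min in each of three trials. Results are given as animals toxic/animals tested, with deaths noted.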

Salmonella typhimurium [20] = assay: Mutagenicity in Salmonella typhimurium TA98 assessed as number of revertants at 20 ug/plate by Ames test (reference value: 23 +/- 3); type: toxicity, organism-based; conditions: salmonella enterica subsp. enterica serovar typhimurium
[21] = Lipophilicity of the compound using 85% methanol in water at 1 mg/ml by RT-TLC analysis; type: physicochemical; conditions: buffer; how it was run: as §1
Salmonella typhimurium [22] = assay: Mutagenicity in Salmonella typhimurium TA100 assessed as mutagenic index at 4 ug/plate by Ames test; type: toxicity, organism-based; conditions: salmonella enterica subsp. enterica serovar typhimurium; how it was run: as §2
Salmonella typhimurium [23] = assay: Mutagenicity in Salmonella typhimurium TA100 assessed as number of revertants at 4 ug/plate by Ames test (reference value: 77 +/-4); type: toxicity, organism-based; conditions: salmonella enterica subsp. enterica serovar typhimurium; how it was run: as §4
Salmonella typhimurium [24] = assay: Mutagenicity in Salmonella typhimurium TA98 assessed as number of revertants at 500 ug/plate by Ames test (reference value: 23 +/- 3); type: toxicity, organism-based; conditions: salmonella enterica subsp. enterica serovar typhimurium
Mus musculus [25] = assay: Anticonvulsant activity in albino Carworth Farms No.1 mouse assessed as protection against subcutaneous dosed pentetrazol-induced seizures at 30 mg/kg, ip after 0.5 hrs; type: functional, organism-based; how it was run: as §3
Salmonella typhimurium [26] = assay: Mutagenicity in Salmonella typhimurium TA1535 assessed as assessed as mutagenic index at 500 ug/plate by Ames test; type: toxicity, organism-based; conditions: salmonella enterica subsp. enterica serovar typhimurium
Salmonella typhimurium [27] = assay: Mutagenicity in Salmonella typhimurium TA100 assessed as assessed as mutagenic index at 1000 ug/plate by Ames test; type: toxicity, organism-based; conditions: salmonella enterica subsp. enterica serovar typhimurium; how it was run: as §2
Salmonella typhimurium [28] = assay: Mutagenicity in Salmonella typhimurium TA100 assessed as mutagenic index at 100 ug/plate by Ames test; type: toxicity, organism-based; conditions: salmonella enterica subsp. enterica serovar typhimurium; how it was run: as §2
Mus musculus [29] = assay: Neurotoxicity in albino Carworth Farms No.1 mouse at 100 mg/kg, ip after 4 hrs by rotarod test; type: toxicity, organism-based; conditions: in vivo; how it was run: as §5
Mus musculus [30] = assay: Anticonvulsant activity in albino Carworth Farms No.1 mouse assessed as protection against maximal electroshock-induced seizures at 300 mg/kg, ip after 4 hrs; type: functional, organism-based; how it was run: as §3
Mus musculus [31] = assay: Neurotoxicity in albino Carworth Farms No.1 mouse at 300 mg/kg, ip after 0.5 hrs by rotarod test; type: toxicity, organism-based; conditions: in vivo; how it was run: as §5
Mus musculus [32] = assay: Anticonvulsant activity in albino Carworth Farms No.1 mouse assessed as protection against maximal electroshock-induced seizures at 300 mg/kg, ip after 0.5 hrs; type: functional, organism-based; how it was run: as §3
Mus musculus [33] = assay: Anticonvulsant activity in albino Carworth Farms No.1 mouse assessed as protection against subcutaneous dosed pentetrazol-induced seizures at 300 mg/kg, ip after 4 hrs; type: functional, organism-based; how it was run: as §3
Mus musculus [34] = assay: Neurotoxicity in albino Carworth Farms No.1 mouse at 300 mg/kg, ip after 4 hrs by rotarod test; type: toxicity, organism-based; conditions: in vivo; how it was run: as §5

Row | SMILES | Rm [1] | Rm [2] | Activity_index (Salmonella typhimurium [3]) | Activity_index (Salmonella typhimurium [4]) | Activity (Salmonella typhimurium [5]) | Activity (Salmonella typhimurium [6]) | Activity (Mus musculus [7]) | Rm [8] | Activity (Mus musculus [9]) | Activity (Salmonella typhimurium [10]) | Activity (Salmonella typhimurium [11]) | Rm [12] | Activity (Salmonella typhimurium [13]) | Activity (Salmonella typhimurium [14]) | Activity (Salmonella typhimurium [15]) | Activity (Salmonella typhimurium [16]) | Activity_index (Salmonella typhimurium [17]) | Activity (Salmonella typhimurium [18]) | Activity (Mus musculus [19]) | Activity (Salmonella typhimurium [20]) | other results
1 | O=C(/C=C/c1ccccc1)N1CCC(O)CC1 | -0.6 | 2.579 | 0.9 | 0.5 | 5 | 6 | inactive | -0.19 | inactive | 68 | 76 | -0.48 | 8 | 17 | 22 | 9 | 0.5 | 20 | Non-toxic | 19 | Rm [21]: -0.23; Activity_index (Salmonella typhimurium [22]): 0.9; Activity (Salmonella typhimurium [23]): 70; Activity (Salmonella typhimurium [24]): 22; Activity (Mus musculus [25]): inactive; Activity_index (Salmonella typhimurium [26]): 0.8; Activity_index (Salmonella typhimurium [27]): 0.9; Activity_index (Salmonella typhimurium [28]): 1; Activity (Mus musculus [29]): Non-toxic
2 | CC(CO)NC(=O)/C=C/c1ccccc1 (racemic) | -0.69 | 1.39 | 0.8 | 0.6 | 15 | 6 | inactive | -0.27 | inactive | 62 | 71 | -0.6 | 8 | 21 | 20 | 5 | 1.5 | 18 | Non-toxic | 20 | Activity (Mus musculus [30]): Active; Activity (Mus musculus [31]): Non-toxic; Activity (Mus musculus [32]): Active; Activity (Mus musculus [33]): inactive; Rm [21]: -0.39; Activity_index (Salmonella typhimurium [22]): 0.9; Activity (Salmonella typhimurium [23]): 67; Activity (Mus musculus [34]): Non-toxic; Activity (Salmonella typhimurium [24]): 24; Activity (Mus musculus [25]): inactive; Activity_index (Salmonella typhimurium [26]): 0.8; Activity_index (Salmonella typhimurium [27]): 0.9; Activity_index (Salmonella typhimurium [28]): 0.9; Activity (Mus musculus [29]): Non-toxic
3 | CC(O)CNC(=O)/C=C/c1ccccc1 (racemic) | -0.69 | 1.512 | 0.9 | 1.4 | 12 | 13 | inactive | -0.27 | inactive | 70 | 67 | -0.58 | 14 | 21 | 26 | 12 | 1.2 | 24 | Non-toxic | 22 | Activity (Mus musculus [30]): inactive; Activity (Mus musculus [31]): Non-toxic; Activity (Mus musculus [32]): Active; Activity (Mus musculus [33]): inactive; Rm [21]: -0.33; Activity_index (Salmonella typhimurium [22]): 0.9; Activity (Salmonella typhimurium [23]): 68; Activity (Mus musculus [34]): Non-toxic; Activity (Salmonella typhimurium [24]): 21; Activity (Mus musculus [25]): inactive; Activity_index (Salmonella typhimurium [26]): 1.4; Activity_index (Salmonella typhimurium [27]): 1; Activity_index (Salmonella typhimurium [28]): 0.9; Activity (Mus musculus [29]): Non-toxic
4 | CCC(O)CNC(=O)/C=C/c1ccccc1 (racemic) | -0.66 | 1.937 | 0.8 | 0.6 | 9 | 14 | inactive | -0.18 | inactive | 64 | 62 | -0.52 | 7 | 21 | 19 | 5 | 0.9 | 25 | Non-toxic | 20 | Activity (Mus musculus [30]): inactive; Activity (Mus musculus [31]): Non-toxic; Activity (Mus musculus [32]): Active; Activity (Mus musculus [33]): inactive; Rm [21]: -0.25; Activity_index (Salmonella typhimurium [22]): 0.8; Activity (Salmonella typhimurium [23]): 60; Activity (Mus musculus [34]): Non-toxic; Activity (Salmonella typhimurium [24]): 17; Activity (Mus musculus [25]): inactive; Activity_index (Salmonella typhimurium [26]): 0.7; Activity_index (Salmonella typhimurium [27]): 0.9; Activity_index (Salmonella typhimurium [28]): 0.8; Activity (Mus musculus [29]): Non-toxic
